Experimental data reported in PMC12065821 (Scientific Reports, 2025).
Where a SMILES comes first, the peptide text is derived from it. Bridges are numbered along the chain shown (N, C = ends). [ ]: non-standard residue; d: D form. The star is where a group is joined. X1 = CC[C@H](C)CCCCC(=O)*; Dab = NCC[C@H](N)C(=O)O

What was measured:
[1] = Plasma PK of CMS/CMS-E2 and formed colistin/colistin B; assay type: in vivo, rats; settings: rat plasma, LC-MS/MS, NCA, mean ± SD
How it was run: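 Male Sprague-Dawley rats were dosed once i.p. in saline, and serial jugular-vein blood was taken before and after dosing. Blood was heparinised (1%), spun at 4,982 × g for 10 min at 4 °C, and plasma stored at −70 °C. Plasma (40 µL) went through WCX solid-phase extraction with polymyxin B1 internal standard, then LC-MS/MS. Prodrug was total (acid-hydrolysed) minus free analyte. […] Values are mean ± SD, compared by Wilcoxon rank sum.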

[2] = Kidney PK of CMS/CMS-E2 and formed colistin/colistin B; assay type: in vivo, rats; settings: for Kp: kidney (cortex) / plasma, colistin/colistin B; for Cmax formed colistin/colistin B in kidneys / Cmax CMS/CMS-E2 in kidneys: mean ± SD
How it was run: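 Male Sprague-Dawley rats (300 ± 15 g) got one i.p. dose in saline. At each sampling time rats were anaesthetised with tiletamine-zolazepam (40 mg/kg) and killed, and the left kidney was frozen at −70 °C. Kidney cortex was homogenised in saline (1:10 m/v, 1% BSA). Samples went through WCX solid-phase extraction with polymyxin B1 internal standard, then LC-MS/MS. Prodrug was calculated as total (after […] sulfuric acid hydrolysis) minus free colistin/colistin B. Parameters came from non-compartmental analysis.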

[3] = PK-TD model, PK component; assay type: in vivo; settings: rats, single i.p. CMS 10 mg/kg CBA, one-compartment PK-TD model, mean ± SD
How it was run: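 Plasma prodrug and formed colistin/colistin B concentrations after i.p. dosing were fitted by a compartmental model. The final model used one compartment each for prodrug and formed drug, a conversion rate constant, and linear first-order total clearance from both. Fit was judged by R², AIC, BIC and visual inspection. Estimates are mean ± SD.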

rats [4] = assay: Regression of kidney colistin/colistin B concentrations against CR, BUN, SQS; assay type: in vivo; settings: 95% CI
[5] = rats; CMS and formed colistin; cited from earlier work
patients = settings: cited from earlier work
[6] = cited from earlier work
[7] = tested on: human kidney proximal tubular HK-2 cells; settings: identical dose of 0.75 mM; cited from earlier work
[8] = cited from earlier work; remark: listed apart in the source
rats [9] = assay: Kidney injury biomarkers: plasma CR and BUN; assay type: in vivo; settings: rat plasma, mean ± SD
How it was run: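 Rats (male Sprague-Dawley) received one i.p. injection in saline, with a saline control group. Plasma came from serial heparinised jugular-vein samples, plus blood taken at sacrifice in a second cohort. Creatinine and blood urea nitrogen were measured on an automatic biochemical analyser. Peak levels and times to peak were taken from the time profiles and given as mean ± SD.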

rats [10] = assay: Renal histological examination; assay type: in vivo; settings: rat kidney; for histological lesions during the first 2 h: PAS stain; for maximal SQS: mean ± SD, SD
rats [11] = assay: PK-TD model, TD component; assay type: in vivo; settings: i.p., mean ± SD
How it was run: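 Plasma creatinine and BUN time courses were linked to plasma colistin/colistin B through an indirect hypothetical effect compartment. K_e is the rate constant from the central to the effect compartment. The effect was linear: E = E₀ + S·C_e, with E₀ the pre-dose baseline. T_lag was calculated as 1/K_e. Fit was judged by R², AIC, BIC and visual inspection. Parameters are mean ± SD.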

rats [12] = assay: Maximal tolerability dose; assay type: in vivo; settings: intraperitoneal
[13] = physiologically-based PK model; cited from earlier work
[14] = single i.p. CMS or CMS-E2 20 mg/kg CBA
[15] = rat kidney cortex, single i.p. CMS 10 mg/kg CBA, LC-MS/MS, NCA
[16] = rat kidney cortex, single i.p. CMS 10 mg/kg CBA, LC-MS/MS, SD
[17] = rat kidney cortex, single i.p. CMS 20 mg/kg CBA, LC-MS/MS, NCA
[18] = rat kidney cortex, single i.p. CMS or CMS-E2 20 mg/kg CBA, LC-MS/MS, NCA
[19] = rat kidney cortex, single i.p. CMS or CMS-E2 20 mg/kg CBA, LC-MS/MS, SD
[20] = rats, single i.p. CMS or CMS-E2 20 mg/kg CBA

CC[C@H](C)CCCCC(=O)N[C@@H](CCN)C(=O)N[C@H](C(=O)N[C@@H](CCN)C(=O)N[C@H]1CCNC(=O)[C@H]([C@@H](C)O)NC(=O)[C@H](CCN)NC(=O)[C@H](CCN)NC(=O)[C@H](CC(C)C)NC(=O)[C@@H](CC(C)C)NC(=O)[C@H](CCN)NC1=O)[C@@H](C)O [colistin, Colistin] (X1-[Dab]T[Dab][Dab][Dab][dL]L[Dab][Dab]T; lactam 4-C)
AUC0-inf formed colistin/colistin B in plasma ([1]; single i.p. CMS 10 mg/kg CBA): 2050 ± 371 ng·h/mL
Cmax formed colistin/colistin B in plasma ([1]; single i.p. CMS 10 mg/kg CBA): 764 ± 123 ng/mL
Tmax formed colistin/colistin B in plasma ([1]; single i.p. CMS 10 mg/kg CBA): 2.00 ± 0.00 h
t1/2 formed colistin/colistin B in plasma ([1]; single i.p. CMS 10 mg/kg CBA): 0.74 ± 0.0768 h
AUC0-inf formed colistin/colistin B in plasma [1, 14]: 23100 ± 7460 ng·h/mL
Cmax formed colistin/colistin B in plasma [1, 14]: 3990 ± 1520 ng/mL
Tmax formed colistin/colistin B in plasma [1, 14]: 3.55 ± 0.891 h
t1/2 formed colistin/colistin B in plasma [1, 14]: 1.88 ± 0.672 h
Kp ([2]; male, Sprague-Dawley, rat, ip, 10 mg/kg CBA, Kidney/plasma ratio of AUC0-inf, rats, single i.p. CMS 10 mg/kg CBA): 31.6
Kp ([2]; male, Sprague-Dawley, rat, ip, 10 mg/kg CBA, Kidney/plasma ratio of Cmax, rats, single i.p. CMS 10 mg/kg CBA): 13.7
Kp ([2]; male, Sprague-Dawley, rat, ip, 20 mg/kg CBA, Kidney/plasma ratio of AUC0-inf, rats, single i.p. CMS or CMS-E2 20 mg/kg CBA): 26.1
tissue level at time at 8 h ([2]; male, Sprague-Dawley, rat, kidney cortex, ip, 10 mg/kg CBA, SD): 3550 ± 594 ng/g
tissue level at time at 24 h ([2]; male, Sprague-Dawley, rat, kidney cortex, ip, 20 mg/kg CBA, SD): 5970 ± 1850 ng/g
AUC0-inf formed colistin/colistin B in kidneys [2, 15]: 64.7 µg·h/g
Tmax formed colistin/colistin B in kidneys [2, 15]: 2 h
t1/2 formed colistin/colistin B in kidneys [2, 15]: 1.21 h
Cmax formed colistin/colistin B in kidneys [2, 16]: 10.4 ± 3.13 µg/g
AUC0-inf formed colistin/colistin B in kidneys [2, 17]: 603 µg·h/g
t1/2 formed colistin/colistin B in kidneys [2, 17]: 6.23 h
Tmax formed colistin/colistin B in kidneys [2, 18]: 6 h
Cmax formed colistin/colistin B in kidneys [2, 19]: 53.6 ± 11.0 µg/g
Kidney/plasma ratio of Cmax, colistin/colistin B [2, 20]: 12.7
CLcolistin/colistin B (total body clearance) [3]: 2.57 ± 0.420 mL/min/kg
regression coefficient between kidney concentration and SQS (rats [4]; ordered logistic regression): 0.10
regression coefficient between kidney concentration and contemporaneous BUN (rats [4]; simple linear regression): 0.27
regression coefficient between kidney concentration and contemporaneous CR (rats [4]; simple linear regression): 0.74
t1/2 in prior reports [5]: 0.533 to 1.8 h
steady-state trough concentration associated with increased nephrotoxicity (patients; plasma colistin): > 2.2 mg/L
fraction undergoing glomerular filtration into the tubular lumen [6]: 18%

colistin A
apoptotic effect relative to colistin B [7]: three times
plasma protein binding [8]: 56.6 ± 9.25%

colistin methanesulphonate [CMS]
AUC0-inf CMS/CMS-E2 in plasma ([1]; single i.p. CMS 10 mg/kg CBA): 30700 ± 763 ng·h/mL
CL/F CMS/CMS-E2 ([1]; single i.p. CMS 10 mg/kg CBA): 5.42 ± 0.132 mL/min/kg
Cmax CMS/CMS-E2 in plasma ([1]; single i.p. CMS 10 mg/kg CBA): 21400 ± 727 ng/mL
Tmax CMS/CMS-E2 in plasma ([1]; single i.p. CMS 10 mg/kg CBA): 0.333 ± 0.118 h
Vd/F CMS/CMS-E2 ([1]; single i.p. CMS 10 mg/kg CBA): 0.213 ± 0.0362 L/kg
t1/2 CMS/CMS-E2 in plasma ([1]; single i.p. CMS 10 mg/kg CBA): 0.453 ± 0.068 h
AUC0-inf CMS/CMS-E2 in plasma [1, 14]: 149000 ± 69600 ng·h/mL
CL/F CMS/CMS-E2 [1, 14]: 2.99 ± 2.02 mL/min/kg
Cmax CMS/CMS-E2 in plasma [1, 14]: 39500 ± 13700 ng/mL
Tmax CMS/CMS-E2 in plasma [1, 14]: 1.30 ± 0.458 h
Vd/F CMS/CMS-E2 [1, 14]: 0.266 ± 0.0816 L/kg
t1/2 CMS/CMS-E2 in plasma [1, 14]: 1.27 ± 0.557 h
Tmax CMS/CMS-E2 in kidneys [2, 15]: 2 h
Cmax CMS/CMS-E2 in kidneys [2, 16]: 64.2 ± 38.1 µg/g
AUC0-inf CMS/CMS-E2 in kidneys [2, 18]: 1620 µg·h/g
Tmax CMS/CMS-E2 in kidneys [2, 18]: 4 h
t1/2 CMS/CMS-E2 in kidneys [2, 18]: 1.03 h
Cmax CMS/CMS-E2 in kidneys [2, 19]: 281 ± 92.8 µg/g
CMS concentration in renal tissue at 6, 8 h ([2]; rat kidney, single i.p. CMS 10 mg/kg CBA, LC-MS/MS): below the lower limit
CMS concentration in renal tissue at 24 h ([2]; rat kidney, single i.p. CMS 20 mg/kg CBA, LC-MS/MS): below the lower limit
Kidney/plasma ratio of Cmax, CMS/CMS-E2 [2, 20]: 7.11
peak BUN level (rats [9]; single i.p. CMS 10 mg/kg CBA): 8.09 ± 1.66 mmol/L
peak CR level (rats [9]; single i.p. CMS 10 mg/kg CBA): 31.3 ± 5.41 µmol/L
time of peak BUN (rats [9]; single i.p. CMS 10 mg/kg CBA): 5.00 ± 0.00 h
time of peak CR level (rats [9]; single i.p. CMS 10 mg/kg CBA): 2.67 ± 1.70 h
peak BUN level (rats [9]; [14]): 17.8 ± 3.83 mmol/L
peak CR level (rats [9]; [14]): 93.1 ± 29.8 µmol/L
time of peak BUN (rats [9]; [14]): 7.82 ± 1.34 h
time of peak CR level (rats [9]; [14]): 5.36 ± 1.30 h
histological lesions during the first 2 h (rats [10]; single i.p. CMS 10 mg/kg CBA): No obvious histological lesion
histological lesions during the first 2 h (rats [10]; [14]): No obvious histological lesion
recovery of histological damage at 8 h (rats [10]; single i.p. CMS 10 mg/kg CBA): most of the damage was completely recovered
maximal SQS (rats [10]; single i.p. CMS 10 mg/kg CBA): 2.00 ± 0.00
recovery of histological damage at 24 h (rats [10]; single i.p. CMS 20 mg/kg CBA): all damage was completely recovered
maximal SQS (rats [10]; [14]): 3.00 ± 0.00
CLCMS/CMS-E2 (total body clearance) [3]: 5.14 ± 0.196 mL/min/kg
Ka CMS/CMS-E2 (absorption rate) [3]: 2.02 ± 0.260 h⁻¹
V (volume of distribution) [3]: 0.194 ± 0.0128 L/kg
S (slope between colistin/colistin B concentration in effect compartment and CR) (rats [11]; E = E0 + S·Ce): 20.9 ± 9.13 mmol/g
Ke (rate from colistin/colistin B central compartment to effect compartment), BUN (rats [11]; indirect link PK-TD model, effect = BUN): 0.157 ± 0.100 h⁻¹
Ke (rate from colistin/colistin B central compartment to effect compartment), CR (rats [11]; indirect link PK-TD model, effect = plasma CR): 0.833 ± 0.555 h⁻¹
Tlag (lag time), BUN (rats [11]; reciprocal of Ke, effect = BUN): 8.45 ± 4.08 h
Tlag (lag time), CR (rats [11]; reciprocal of Ke, effect = plasma CR): 1.73 ± 1.22 h
maximal tolerability dose (rats [12]): 20 mg/kg CBA
t1/2 in prior reports [5]: 0.333 to 0.667 h
incidence of CMS-associated nephrotoxicity (patients; meta-analyses): up to 48%
renal CMS conversion [13]: < 1%
